Test results as given in ChEMBL document CHEMBL4229410, “Facile construction of fused benzimidazole-isoquinolinones that induce cell-cycle arrest and apoptosis in colorectal cancer cells” (Bioorg Med Chem, 2018).
Active and inactive are the calls of the source. The rule behind the calls is not given here.

Legend:
[1] = molecular target: Serine/threonine-protein kinase PAK 2 (Homo sapiens, UniProt Q13177); test: Binding affinity to partial length human PAK2 (P151 to R525 residues) expressed in bacterial expression system by KINOMEscan assay
[2] = tested on: Tyrosine-protein kinase ABL1 (Homo sapiens), P00519 [T315I]; test: Inhibition of human phosphorylated ABL1 T315I mutant (S229 to K512 residues) expressed in mammalian expression system assessed as residual activity at 5 uM by KINOMEscan assay relative to control
HT-29 [3] = test: Cell cycle arrest in human HT-29 cells assessed as accumulation at G2-phase at 50 uM after 48 hrs by propidium iodide staining based flow cytometry (reference value: 15.45%); format: functional
[4] = tested on: Mast/stem cell growth factor receptor Kit (Homo sapiens), P10721 [V559D,T670I]; test: Inhibition of human KIT (I571 to D952 residues) V559D/T670I double mutant expressed in bacterial expression system assessed as residual activity at 5 uM by KINOMEscan assay relative to control
SW-620 [5] = test: Cell cycle arrest in human SW620 cells assessed as accumulation at G2-phase at 25 uM after 48 hrs by propidium iodide staining based flow cytometry (reference value: 14.08%); format: functional
[6] = molecular target: Serine/threonine-protein kinase RIO2 (Homo sapiens, UniProt Q9BVS4); test: Inhibition of human RIOK2 (M1 to D313 residues) expressed in mammalian expression system assessed as residual activity at 5 uM by KINOMEscan assay relative to control
[7] = molecular target: T1, cAMP-dependent protein kinase catalytic subunit alpha (Homo sapiens, UniProt P17612); test: Inhibition of human PKACalpha (G10 to F351 residues) expressed in bacterial expression system assessed as residual activity at 5 uM by KINOMEscan assay relative to control
[8] = molecular target: T1, cAMP-dependent protein kinase catalytic subunit alpha; test: Binding affinity to human PKACalpha (G10 to F351 residues) expressed in bacterial expression system by KINOMEscan assay
SW-620 [9] = test: Down regulation of CDK1 expression in human SW620 cells after 48 hrs by Western blot analysis; format: functional, cell-based
How it was run: (§1)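 HT29 or SW620 cells were treated at 0, 25, 50 and 75 μM for 48 h and lysed in RIPA with protease and phosphatase inhibitors. Protein was quantified by BCA. 50 μg lysate was run on 8–15% SDS-PAGE and transferred to PVDF. Blocking was 5% BSA/TBST for 2 h; primary antibodies were applied overnight at 4 °C, then HRP secondary 1 h at room temperature.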

[10] = molecular target: Protein kinase C epsilon type (Homo sapiens, UniProt Q02156); test: Binding affinity to human PRKCE (A378 to P737 residues) expressed in mammalian expression system by KINOMEscan assay
[11] = molecular target: Testis-specific serine/threonine-protein kinase 1 (Homo sapiens) (UniProt Q9BXA7); test: Inhibition of full length human TSSK1B (M1 to Q367 residues) expressed in bacterial expression system assessed as residual activity at 5 uM by KINOMEscan assay relative to control
[12] = molecular target: Cyclin-dependent kinase 19 (Homo sapiens, UniProt Q9BWU1); test: Binding affinity to human CDK11 (M1 to N360 residues) expressed in bacterial expression system by KINOMEscan assay
[13] = molecular target: Insulin-like growth factor 1 receptor (Homo sapiens, UniProt P08069); test: Inhibition of human IGF1R (L972 to D1294 residues) expressed in bacterial expression system assessed as residual activity at 5 uM by KINOMEscan assay relative to control
HT-29 [14] = test: Induction of apoptosis in human HT-29 cells assessed as live cells at 75 uM after 48 hrs by Annexin-V-FITC/propidium iodide staining based flow cytometry (reference value: 93.2%); format: functional
[15] = molecular target: T2, Tyrosine-protein kinase ABL1 (Homo sapiens, UniProt P00519); test: Inhibition of human non-phosphorylated ABL1 (S229 to K512 residues) expressed in mammalian expression system assessed as residual activity at 5 uM by KINOMEscan assay relative to control
[16] = molecular target: Inhibitor of nuclear factor kappa-B kinase subunit alpha (Homo sapiens) (UniProt O15111); test: Inhibition of full length human IKKalpha (M1 to E745 residues) expressed in mammalian expression system assessed as residual activity at 5 uM by KINOMEscan assay relative to control
HT-29 [17] = test: Inhibition of colony formation in human HT-29 cells assessed as reduction in number of colonies at 25 to 75 uM treated for 48 hrs followed by compound washout and measured after 14 hrs by crystal violet staining based assay; format: functional, cell-based
[18] = molecular target: Serine/threonine-protein kinase ULK2 (Homo sapiens, UniProt Q8IYT8); test: Binding affinity to human ULK2 (M1 to S301 residues) expressed in mammalian expression system by KINOMEscan assay
[19] = molecular target: Cyclin-dependent kinase 7 (Homo sapiens, UniProt P50613); test: Binding affinity to full length human CDK7 (M1 to L344 residues) expressed in mammalian expression system by KINOMEscan assay
[20] = molecular target: T2, Tyrosine-protein kinase ABL1; test: Inhibition of human phosphorylated ABL1 (S229 to K512 residues) expressed in mammalian expression system assessed as residual activity at 5 uM by KINOMEscan assay relative to control
SW-620 [21] = test: Down regulation of cyclin-B1 expression in human SW620 cells after 48 hrs by Western blot analysis; format: functional, cell-based; how it was run: as §1
[22] = molecular target: Macrophage colony-stimulating factor 1 receptor (Homo sapiens, UniProt P07333); test: Binding affinity to human CSF1R (I564 to S939 residues) expressed in bacterial expression system by KINOMEscan assay
[23] = molecular target: Non-receptor tyrosine-protein kinase TYK2 (Homo sapiens, UniProt P29597); test: Binding affinity to human TYK2 JH1 catalytic domain (V877 to C1187 residues) expressed in mammalian expression system by KINOMEscan assay
[24] = molecular target: Phosphatidylinositol 4-phosphate 3-kinase C2 domain-containing subunit beta (Homo sapiens, UniProt O00750); test: Inhibition of human PIK3C2B (M1 to L1634 residues) expressed in mammalian expression system assessed as residual activity at 5 uM by KINOMEscan assay relative to control
[25] = molecular target: Glycogen synthase kinase-3 beta (Homo sapiens, UniProt P49841); test: Binding affinity to full length human GSK3B (M1 to T433 residues) expressed in mammalian expression system by KINOMEscan assay
[26] = molecular target: Tyrosine-protein kinase BTK (Homo sapiens, UniProt Q06187); test: Binding affinity to full length human BTK (M1 to S659 residues) expressed in mammalian expression system by KINOMEscan assay
Homo sapiens = species: Homo sapiens; test: Inhibition of PI3K in human SW620 cells assessed as reduction in AKT phosphorylation at T308 residue up to 75 uM after 48 hrs by Western blot analysis; format: cell-based
[27] = molecular target: Mitogen-activated protein kinase 11 (Homo sapiens, UniProt Q15759); test: Binding affinity to full length human p38beta (M1 to Q364 residues) expressed in bacterial expression system by KINOMEscan assay
[28] = molecular target: MAP kinase-interacting serine/threonine-protein kinase 2 (Homo sapiens, UniProt Q9HBH9); test: Binding affinity to human MKNK2 (G63 to S388 residues) expressed in mammalian expression system by KINOMEscan assay
MAP kinase-interacting serine/threonine-protein kinase 2, sequence (Q9HBH9 whole entry, the tested form may be a part): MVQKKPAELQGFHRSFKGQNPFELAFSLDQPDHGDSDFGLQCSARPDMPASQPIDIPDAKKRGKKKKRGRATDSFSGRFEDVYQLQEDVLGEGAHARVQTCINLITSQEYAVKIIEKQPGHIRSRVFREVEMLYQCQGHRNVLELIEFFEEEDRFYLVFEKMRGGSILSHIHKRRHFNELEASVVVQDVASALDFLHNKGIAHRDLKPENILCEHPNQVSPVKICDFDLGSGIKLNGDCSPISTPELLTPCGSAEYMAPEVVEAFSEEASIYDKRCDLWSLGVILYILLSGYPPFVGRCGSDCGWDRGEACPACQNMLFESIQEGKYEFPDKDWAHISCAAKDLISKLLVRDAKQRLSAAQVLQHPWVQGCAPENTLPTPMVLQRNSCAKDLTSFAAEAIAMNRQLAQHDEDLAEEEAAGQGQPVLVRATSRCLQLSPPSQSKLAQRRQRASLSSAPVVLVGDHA

Tyrosine-protein kinase BTK, sequence (Q06187 whole entry, the tested form may be a part): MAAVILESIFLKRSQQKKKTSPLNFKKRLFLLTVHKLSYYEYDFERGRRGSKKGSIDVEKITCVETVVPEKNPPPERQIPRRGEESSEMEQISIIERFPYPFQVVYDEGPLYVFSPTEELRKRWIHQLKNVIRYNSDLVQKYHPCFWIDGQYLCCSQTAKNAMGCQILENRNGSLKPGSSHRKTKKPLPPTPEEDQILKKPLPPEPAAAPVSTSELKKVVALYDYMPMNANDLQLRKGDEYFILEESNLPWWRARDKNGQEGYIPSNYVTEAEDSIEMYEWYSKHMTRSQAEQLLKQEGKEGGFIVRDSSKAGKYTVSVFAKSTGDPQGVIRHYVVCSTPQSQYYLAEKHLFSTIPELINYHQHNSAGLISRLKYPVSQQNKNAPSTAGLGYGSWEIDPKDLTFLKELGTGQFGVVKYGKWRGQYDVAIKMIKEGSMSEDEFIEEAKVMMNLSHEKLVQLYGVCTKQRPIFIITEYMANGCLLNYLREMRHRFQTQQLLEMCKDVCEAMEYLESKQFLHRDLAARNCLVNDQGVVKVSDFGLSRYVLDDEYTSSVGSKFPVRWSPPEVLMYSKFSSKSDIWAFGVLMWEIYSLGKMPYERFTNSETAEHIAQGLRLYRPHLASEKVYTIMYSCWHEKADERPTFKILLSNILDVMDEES
Mitogen-activated protein kinase 11, sequence (Q15759 whole entry, the tested form may be a part): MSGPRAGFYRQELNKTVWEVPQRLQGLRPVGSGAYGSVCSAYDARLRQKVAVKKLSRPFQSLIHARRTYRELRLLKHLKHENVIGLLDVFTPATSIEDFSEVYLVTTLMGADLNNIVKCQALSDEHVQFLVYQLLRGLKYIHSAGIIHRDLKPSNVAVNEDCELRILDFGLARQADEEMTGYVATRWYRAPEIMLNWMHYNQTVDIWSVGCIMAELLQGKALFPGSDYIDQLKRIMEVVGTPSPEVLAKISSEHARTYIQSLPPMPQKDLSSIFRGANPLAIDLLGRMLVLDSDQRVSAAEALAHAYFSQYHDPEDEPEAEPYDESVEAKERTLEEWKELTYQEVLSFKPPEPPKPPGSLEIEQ
Testis-specific serine/threonine-protein kinase 1 (Homo sapiens), sequence (Q9BXA7 whole entry, the tested form may be a part): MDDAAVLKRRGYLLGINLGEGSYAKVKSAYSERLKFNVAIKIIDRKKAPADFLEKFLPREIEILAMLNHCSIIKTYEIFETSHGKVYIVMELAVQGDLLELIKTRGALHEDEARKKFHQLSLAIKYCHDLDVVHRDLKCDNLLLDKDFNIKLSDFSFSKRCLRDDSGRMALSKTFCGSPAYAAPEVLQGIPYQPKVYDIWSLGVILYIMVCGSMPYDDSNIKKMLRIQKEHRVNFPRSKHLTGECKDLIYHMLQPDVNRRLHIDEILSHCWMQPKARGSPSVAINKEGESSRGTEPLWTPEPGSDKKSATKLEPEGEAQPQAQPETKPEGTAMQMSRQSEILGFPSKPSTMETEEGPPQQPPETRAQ
Inhibitor of nuclear factor kappa-B kinase subunit alpha (Homo sapiens), sequence (O15111 whole entry, the tested form may be a part): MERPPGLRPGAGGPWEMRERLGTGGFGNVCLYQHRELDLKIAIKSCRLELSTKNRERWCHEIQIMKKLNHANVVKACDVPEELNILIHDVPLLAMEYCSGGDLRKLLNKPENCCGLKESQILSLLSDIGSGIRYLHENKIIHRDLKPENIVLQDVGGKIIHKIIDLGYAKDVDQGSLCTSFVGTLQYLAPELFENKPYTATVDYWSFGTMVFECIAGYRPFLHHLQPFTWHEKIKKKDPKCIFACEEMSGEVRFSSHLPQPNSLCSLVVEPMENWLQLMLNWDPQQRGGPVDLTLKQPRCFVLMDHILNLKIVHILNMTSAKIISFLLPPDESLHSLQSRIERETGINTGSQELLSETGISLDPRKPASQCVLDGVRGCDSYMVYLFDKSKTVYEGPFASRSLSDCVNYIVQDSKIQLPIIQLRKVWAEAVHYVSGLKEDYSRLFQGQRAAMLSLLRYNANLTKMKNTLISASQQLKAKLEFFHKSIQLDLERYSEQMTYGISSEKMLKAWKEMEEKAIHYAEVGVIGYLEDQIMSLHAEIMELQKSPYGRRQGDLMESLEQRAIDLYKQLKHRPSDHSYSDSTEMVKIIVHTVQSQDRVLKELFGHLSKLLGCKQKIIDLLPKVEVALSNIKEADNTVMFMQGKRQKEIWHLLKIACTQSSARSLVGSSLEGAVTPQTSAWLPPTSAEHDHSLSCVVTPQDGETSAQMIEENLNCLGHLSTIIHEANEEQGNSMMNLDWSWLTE
Serine/threonine-protein kinase ULK2, sequence (Q8IYT8 whole entry, the tested form may be a part): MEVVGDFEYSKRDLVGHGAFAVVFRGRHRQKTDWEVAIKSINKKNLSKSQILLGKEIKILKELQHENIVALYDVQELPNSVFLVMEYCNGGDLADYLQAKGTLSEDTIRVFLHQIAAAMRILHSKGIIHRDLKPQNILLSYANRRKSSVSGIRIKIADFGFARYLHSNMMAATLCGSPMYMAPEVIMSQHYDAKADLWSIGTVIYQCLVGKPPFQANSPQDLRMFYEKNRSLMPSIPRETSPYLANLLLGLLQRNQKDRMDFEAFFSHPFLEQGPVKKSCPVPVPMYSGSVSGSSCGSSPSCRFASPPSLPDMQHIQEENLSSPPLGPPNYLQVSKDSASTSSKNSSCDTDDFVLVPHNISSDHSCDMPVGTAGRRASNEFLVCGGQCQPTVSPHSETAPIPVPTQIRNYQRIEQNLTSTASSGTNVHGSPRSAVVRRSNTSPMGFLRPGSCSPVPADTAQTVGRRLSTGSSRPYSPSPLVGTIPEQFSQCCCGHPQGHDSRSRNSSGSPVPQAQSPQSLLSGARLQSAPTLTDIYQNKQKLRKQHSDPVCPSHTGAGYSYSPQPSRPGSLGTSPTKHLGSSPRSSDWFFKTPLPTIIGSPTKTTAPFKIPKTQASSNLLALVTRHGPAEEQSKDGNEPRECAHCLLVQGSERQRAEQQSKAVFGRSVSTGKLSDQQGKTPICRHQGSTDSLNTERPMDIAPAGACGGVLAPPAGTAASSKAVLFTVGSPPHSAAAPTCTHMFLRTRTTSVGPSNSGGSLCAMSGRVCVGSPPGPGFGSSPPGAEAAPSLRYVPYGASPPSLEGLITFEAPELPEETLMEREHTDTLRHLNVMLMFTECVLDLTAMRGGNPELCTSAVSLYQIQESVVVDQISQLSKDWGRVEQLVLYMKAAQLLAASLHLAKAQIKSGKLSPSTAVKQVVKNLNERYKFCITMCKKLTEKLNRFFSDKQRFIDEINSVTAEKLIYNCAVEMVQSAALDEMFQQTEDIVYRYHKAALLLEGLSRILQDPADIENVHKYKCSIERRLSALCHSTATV
Non-receptor tyrosine-protein kinase TYK2, sequence (P29597 whole entry, the tested form may be a part): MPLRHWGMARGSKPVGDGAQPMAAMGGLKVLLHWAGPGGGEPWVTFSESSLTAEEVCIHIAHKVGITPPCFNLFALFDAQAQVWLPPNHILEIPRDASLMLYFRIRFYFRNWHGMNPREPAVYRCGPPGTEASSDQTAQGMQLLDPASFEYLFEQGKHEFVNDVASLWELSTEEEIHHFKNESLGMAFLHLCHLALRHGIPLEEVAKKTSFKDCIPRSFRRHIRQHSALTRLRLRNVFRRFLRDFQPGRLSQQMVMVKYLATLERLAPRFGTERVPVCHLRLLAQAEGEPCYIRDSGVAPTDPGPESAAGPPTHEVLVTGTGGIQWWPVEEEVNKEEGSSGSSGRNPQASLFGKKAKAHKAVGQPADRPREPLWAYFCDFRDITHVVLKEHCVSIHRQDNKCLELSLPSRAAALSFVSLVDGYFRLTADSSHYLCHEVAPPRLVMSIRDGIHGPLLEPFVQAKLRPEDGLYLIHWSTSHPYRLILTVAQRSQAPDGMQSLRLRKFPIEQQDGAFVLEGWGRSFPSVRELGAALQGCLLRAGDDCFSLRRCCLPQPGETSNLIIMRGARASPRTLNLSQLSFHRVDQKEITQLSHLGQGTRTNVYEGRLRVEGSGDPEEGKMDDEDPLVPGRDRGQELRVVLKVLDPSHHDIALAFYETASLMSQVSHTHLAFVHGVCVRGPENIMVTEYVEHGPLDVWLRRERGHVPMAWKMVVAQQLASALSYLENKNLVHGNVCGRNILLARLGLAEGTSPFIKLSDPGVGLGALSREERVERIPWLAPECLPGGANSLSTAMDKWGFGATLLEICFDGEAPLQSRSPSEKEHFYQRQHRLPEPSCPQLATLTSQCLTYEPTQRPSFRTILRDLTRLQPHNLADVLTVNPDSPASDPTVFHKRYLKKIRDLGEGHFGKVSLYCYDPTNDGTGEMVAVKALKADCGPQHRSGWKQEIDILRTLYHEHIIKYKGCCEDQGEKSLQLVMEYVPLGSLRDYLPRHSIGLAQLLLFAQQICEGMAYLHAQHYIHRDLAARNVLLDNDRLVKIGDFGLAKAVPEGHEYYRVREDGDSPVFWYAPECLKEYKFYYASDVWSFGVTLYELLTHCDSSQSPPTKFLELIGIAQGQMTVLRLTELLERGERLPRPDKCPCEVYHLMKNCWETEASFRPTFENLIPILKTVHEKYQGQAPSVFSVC

SMILES: CC(C)CN(C(=O)c1cccnc1)c1c2ccccc2c(=O)n2c1[nH]c1ccccc12
- Kd [1]: ≥ 5 µM
- Activity [2]: 90%
- Activity (HT-29 [3]): 18.12%
- Activity [4]: 98%
- Activity (SW-620 [5]): 14.72%
- Activity [6]: 87%
- Activity [7]: 88%
- Kd [8]: ≥ 5 µM
- Activity (SW-620 [9]): Dose-dependent effect
- Kd [10]: ≥ 5 µM
- Activity [11]: 92%
- Kd [12]: ≥ 5 µM
- Activity [13]: 100%
- Activity (HT-29 [14]): 49.8%
- Activity [15]: 65%
- Activity [16]: 100%
- inhibition (HT-29 [17]): Active
- Kd [18]: ≥ 5 µM
- Kd [19]: ≥ 5 µM
- Activity [20]: 85%
- Activity (SW-620 [21]): Dose-dependent effect
- Kd [22]: ≥ 5 µM
- Kd [23]: ≥ 5 µM
- Activity [24]: 97%
- Kd [25]: ≥ 5 µM
- Kd [26]: ≥ 5 µM
- inhibition (Homo sapiens): Active
- Kd [27]: ≥ 5 µM
- Kd [28]: ≥ 5 µM
